Results reported in ChEMBL document CHEMBL1154243, “Chemical Constituents of the Roots of Euphorbia micractina” (J Nat Prod, 2009).
Active and inactive are the calls of the source. The calls are words filed in the database; no cut-off is given here.

How the values were obtained:
[1] = test system: A2780; assay: Cytotoxicity against human A2780 cells after 4 days by MTT assay; assay type: functional, cell-based
[2] = test system: Human immunodeficiency virus 1; assay: Antiviral activity against HIV-1 NL4-3 expressing VSV-G envelope infected in human 293T cells assessed as inhibition of viral replication after 48 hrs by Luciferase reporter gene assay; assay type: functional, organism-based
How it was run: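 VSV-G-pseudotyped, env-deficient pNL4-3.luc.R-E- virions made by calcium phosphate cotransfection of 293 cells, then filtered. Virions quantified by p24 ELISA and diluted to 0.2 ng p24/mL. Compounds added 15 min before virus, with solvent-only blank. Luciferase in lysates read 48 h post-infection. Zidovudine served as positive control.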

[3] = molecular target: T1, Tyrosine-protein phosphatase non-receptor type 1 (Homo sapiens) (UniProt P18031); assay: Inhibition of GST-tagged human PTP1B
T1 sequence (whole entry): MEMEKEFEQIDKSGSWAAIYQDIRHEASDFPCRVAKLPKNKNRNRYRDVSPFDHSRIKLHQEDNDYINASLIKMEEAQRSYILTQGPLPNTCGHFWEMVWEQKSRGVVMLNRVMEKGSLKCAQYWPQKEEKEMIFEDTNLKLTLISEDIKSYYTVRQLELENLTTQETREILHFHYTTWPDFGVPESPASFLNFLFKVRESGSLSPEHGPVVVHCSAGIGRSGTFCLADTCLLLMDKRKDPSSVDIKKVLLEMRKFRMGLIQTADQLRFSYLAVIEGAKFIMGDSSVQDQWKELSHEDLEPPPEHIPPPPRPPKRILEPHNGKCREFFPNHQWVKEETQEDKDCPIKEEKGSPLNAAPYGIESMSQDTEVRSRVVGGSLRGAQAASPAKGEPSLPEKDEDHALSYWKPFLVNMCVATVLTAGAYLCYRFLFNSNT

SMILES | Activity [1] | Activity [2] | inhibition [3] | inhibition [2] | IC50 ([2]; Human immunodeficiency virus 1, NL4-3, HEK-293T) [µM] | IC50 ([1]; A2780, 96 h) [µM]
CC(=O)O[C@H]1CC[C@@]2(C)[C@@H]3C[C@@H]4OC(=O)C(C)=C4C=C3CC[C@@H]2C1(C)C | inactive | inactive | inactive | – | – | –
CC1=C2C=C3CC[C@@H]4C(C)(C)[C@H](O)CC[C@@]4(C)[C@@H]3C[C@H]2OC1=O | inactive | inactive | inactive | – | – | –
CC1(C)CC[C@]2(CO)CC[C@]3(C)C(=CC[C@@H]4[C@@]5(C)CC[C@H](O)C(C)(C)[C@@H]5CC[C@]43C)[C@@H]2C1 | inactive | inactive | inactive | – | – | –
C=C(C)[C@H](O)CC[C@H](C)[C@@H]1CC[C@]2(C)C3=C(CC[C@@]12C)[C@@]1(C)CC[C@H](O)C(C)(C)[C@@H]1CC3 | inactive | – | inactive | inactive | – | –
O=C(O)/C=C/c1ccccc1 | inactive | inactive | inactive | – | – | –
COc1cc2ccc(=O)oc2cc1O | inactive | inactive | inactive | – | – | –
C[C@@H](C/C=C/C(C)(C)OO)[C@@H]1CC[C@]2(C)C3=C(CC[C@@]12C)[C@@]1(C)CC[C@H](O)C(C)(C)[C@@H]1CC3=O | inactive | – | inactive | inactive | – | –
CC1=C2C=C3CC[C@@H]4C(C)(C)[C@@H](O)CC[C@@]4(C)[C@@H]3C[C@H]2OC1=O | inactive | inactive | inactive | – | – | –
CCCCCCCCCCCCCCCC(=O)OCC(O)CO (stereo not given) | inactive | inactive | inactive | – | – | –
C=C(C)[C@@H](CC[C@H](C)[C@@H]1CC[C@]2(C)C3=C(CC[C@@]12C)[C@@]1(C)CC[C@H](O)C(C)(C)[C@@H]1CC3=O)OO | inactive | – | inactive | inactive | – | –
C[C@@H](C/C=C/C(C)(C)OO)[C@@H]1CC[C@]2(C)C3=C(C(=O)C[C@@]12C)[C@@]1(C)CC[C@H](O)C(C)(C)[C@@H]1CC3=O | inactive | – | inactive | inactive | – | –
CC(=O)O[C@]12C[C@H](C)[C@H](O)[C@@H]1/C=C(\C)CC[C@H]1[C@@H](/C=C(\C)C2=O)C1(C)C | inactive | inactive | inactive | – | – | –
C/C1=C\[C@@H]2[C@H](CC[C@@]3(C)O[C@@H]3[C@H]3[C@@H](O)[C@@H](C)C[C@]3(OC(=O)c3ccccc3)C1=O)C2(C)C | inactive | inactive | inactive | – | – | –
C/C1=C\[C@@H]2[C@H](CC[C@@]3(C)O[C@@H]3[C@H]3[C@@H](O)[C@@H](C)C[C@]3(OC(=O)/C=C/c3ccccc3)C1=O)C2(C)C [JOLKINOL B] | inactive | – | inactive | – | 12.6 | –
CCCCCCCCCCCCCCCCCCCCCCCCCCCCCCO | inactive | inactive | inactive | – | – | –
COc1ccc(C(=O)OCCc2ccc(O)cc2)cc1 | inactive | inactive | inactive | – | – | –
CC[C@H](CC[C@@H](C)[C@H]1CC[C@H]2[C@@H]3CC=C4C[C@@H](O)CC[C@]4(C)[C@H]3CC[C@]12C)C(C)C | inactive | inactive | inactive | – | – | –
CCCCCCCCCC/C=C\CCCCCC(=O)OC(CO)CO | inactive | inactive | inactive | – | – | –
C=C(C)[C@@H]1CC[C@]2(CO)CC[C@]3(C)[C@H](CC[C@@H]4[C@@]5(C)CC[C@H](O)C(C)(C)[C@@H]5CC[C@]43C)[C@@H]12 [BETULIN] | – | inactive | inactive | – | – | 6.1
C=C(C)[C@H](CC[C@@H](C)[C@@H]1CC[C@]2(C)C3=C(CC[C@@]12C)[C@@]1(C)CC[C@H](O)C(C)(C)[C@@H]1CC3=O)OO | inactive | – | inactive | inactive | – | –
CC1=C2C=C3CC[C@@H]4C(C)(C)C(=O)CC[C@@]4(C)[C@@H]3C[C@H]2OC1=O | inactive | inactive | inactive | – | – | –
CCCCC/C=C/C=C\C(=O)O[C@H]1C(C)=C[C@]23C(=O)[C@@H](C=C(COC(C)=O)[C@@H](O)[C@]12O)[C@H]1[C@@H](C[C@H]3C)C1(C)C | inactive | inactive | inactive | – | – | –
C[C@H]1[C@H](C)CC[C@]2(CO)CC[C@]3(C)C(=CC[C@@H]4[C@@]5(C)CC[C@H](O)C(C)(C)[C@@H]5CC[C@]43C)[C@H]12 | inactive | inactive | inactive | – | – | –
C=C(C)[C@H](CC[C@H](C)[C@@H]1CC[C@]2(C)C3=C(CC[C@@]12C)[C@@]1(C)CC[C@H](O)C(C)(C)[C@@H]1CC3=O)OO | inactive | – | inactive | inactive | – | –
C=C(C)[C@H](O)CC[C@H](C)[C@@H]1CC[C@]2(C)C3=CC[C@H]4C(C)(C)[C@@H](O)CC[C@]4(C)C3=CC[C@@]12C | inactive | – | inactive | inactive | – | –
